Assay results from different studies.
Cell line: THP-1

Nc1ncc(-c2cnn(C3CCNCC3)c2)cc1-c1nnc(CC2CC2)o1  IC50 (cell growth or viability, trypan blue; 72 h): 163 nM
CC(C)[C@H](N)C(=O)N1CCC[C@H]1B(O)O  IC50 (cell growth or viability, ATP luminescence; 48 h): 206 nM
NCCc1c[nH]cn1  IC50 (TNF-α release, inhibitor, ELISA; 17 h, LPS-stimulated): 710 nM
O=C(Nc1nnc(-c2cc3ccccc3[nH]2)s1)c1cc2c([nH]c3ccccc32)c(-c2ccc(Cl)cc2)n1  IC50 (cell growth or viability, MTT; 72 h): 4380 nM
Cc1cnc(-c2ccc(-c3ccc(NC(=O)Nc4c(F)cc(F)cc4F)cc3F)c3c2C(=O)NC3)[nH]1  IC50 (cell growth or viability): 3.88 nM
COc1cc2nccc(Oc3ccc(NC(=O)C4(C(=O)Nc5ccc(F)cc5)CC4)cc3)c2cc1OC  IC50 (cell growth or viability, trypan blue; 72 h): 2920 nM
O=C(Nc1nnc(-c2cc3ccccc3[nH]2)s1)c1cc2c([nH]c3ccccc32)c(-c2ccc(F)cc2)n1  IC50 (cell growth or viability, MTT; 72 h): 6110 nM
CC[C@@H](C)[C@H](N)C(=O)N1Cc2ccccc2C1  IC50 (cell growth or viability, ATP luminescence): 1700 nM
COc1cc(-c2nc(C(=O)Nc3nnc(-c4cc5ccccc5n4C)s3)cc3c2[nH]c2ccccc23)cc(OC)c1OC  IC50 (cell growth or viability, MTT; 72 h): 8780 nM
CCC(NC(C)C)C(O)c1ccc(O)c(O)c1 (centres unmarked)  IC50 (TNF-α release, inhibitor; 17 h, LPS-stimulated): 2070 nM
Cn1c(-c2nnc(NC(=O)c3cc4c([nH]c5ccccc54)c(-c4ccc(F)cc4)n3)s2)cc2ccccc21  IC50 (cell growth or viability, MTT; 72 h): 32800 nM
O=[N+]([O-])c1c[nH]nc1-c1nc(-c2ccc(Oc3ccc(I)cc3)cc2)no1  IC50 (cell growth or viability, LDH; 24 h): > 50 µg/mL
Cc1ccc(S(=O)(=O)/C=C/C#N)cc1  IC50 (TNF-α release, inhibitor; 17 h, LPS-stimulated): 1220 nM
COc1cccc2c1C(=O)c1c(O)c3c(c(O)c1C2=O)C[C@@](O)(C(=O)CO)C[C@@H]3O[C@H]1C[C@H](N)[C@H](O)[C@H](C)O1  IC50 (cell growth or viability, MTT; 72 h): 3250 nM
NC[C@H](O)c1ccc(O)c(O)c1  IC50 (TNF-α release, inhibitor; 17 h, LPS-stimulated): 100 nM
C#CCSc1nc(Sc2nnnn2-c2ccccc2)c2nnn(Cc3ccc(OC)cc3)c2n1  IC50 (cell growth or viability, MTS; 6 days): 2520 nM
CC(C)NC[C@@H](O)c1ccc(O)c(O)c1  IC50 (TNF-α release, inhibitor; 17 h, LPS-stimulated): 71 nM
O=C(Nc1nnc(-c2cc3ccccc3[nH]2)s1)c1cc2c([nH]c3ccccc32)c(-c2ccccc2)n1  IC50 (cell growth or viability, MTT; 72 h): 3570 nM
O=C(Nc1nc2ccccc2n1CCN1CCOCC1)c1cccc([N+](=O)[O-])c1  IC50 (TNF-α release, inhibitor; 17 h, LPS-stimulated): 1120 nM
O=C(/C=C/C=C/c1ccc2c(c1)OCO2)N1CCCCC1  IC50 (cell growth or viability, MTT; 48 h): > 50 µg/mL
